# According to ChEMBL document CHEMBL1629439, “High-throughput identification of antibacterials against methicillin-resistant Staphylococcus aureus (MRSA) and the transglycosylase” (Bioorg Med Chem, 2010):
# Tests used:
# [1] = Displacement of fluorescein-labeled moenomycin from transglycosylase at 100 uM after 30 mins by fluorescence anisotropy binding assay
# [2] = Inhibition of transglycosylase assessed as inhibition of NBD- labelled lipid II polymerization at 100 uM
# In short: (§1)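 100 µM NBD-labelled lipid II incubated 30 min with full-length PBP (EC, SA or Mtb) and 10 ng/µl N-acetylmuramidase in 50 mM Tris-HCl pH 8.0, 10 mM MgCl2, 0.1% Triton X-100, 10% DMSO, 15% MeOH. Supernatant run on anion-exchange HPLC with 20 mM–0.5 M ammonium acetate gradient. Inhibition calculated from substrate peak-area percentage. IC50 determined. S. aureus strains share one SA enzyme.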
# [3] = test system: Stenotrophomonas maltophilia; assay: Antimicrobial activity against Stenotrophomonas maltophilia ATCC 13637 after 18 to 24 hrs by alamar blue assay; format: functional; settings: Stenotrophomonas maltophilia, ATCC 13637; read-out: MIC
# In short: (§2)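 Broth microdilution per NCCLS in Mueller-Hinton broth, 8-point twofold dilutions, 384-well format. Exponential-phase cells at 5 × 10^5 cells/ml incubated with compound 18–24 h at 37 °C, then 20% Alamar blue added and fluorescence read. MIC90 taken as the lowest concentration preventing at least 90% bacterial growth.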
# Bacillus subtilis = assay: Antimicrobial activity against Bacillus subtilis ATCC 23857 after 18 to 24 hrs by alamar blue assay; format: functional
# In short: as §2
# [4] = Inhibition of transglycosylase assessed as inhibition of NBD- labelled lipid II polymerization
# In short: as §1
# Staphylococcus aureus [5] = assay: Antimicrobial activity against oxacillin- and methicillin-resistant Staphylococcus aureus isolate Sa-OXA-R2 after 18 to 24 hrs by alamar blue assay; format: functional
# In short: (§3)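 Broth microdilution per NCCLS standard, Mueller-Hinton broth, 8-point twofold dilutions; exponentially growing cells at 5 10^5 cells/ml with compound, 18–24 h at 37 C; 20% Alamar blue added, fluorescence read; MIC90 taken as lowest concentration preventing at least 90% growth.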
# Staphylococcus aureus [6] = assay: Antimicrobial activity against Staphylococcus aureus ATCC 29213 after 18 to 24 hrs by alamar blue assay
# Acinetobacter baumannii = assay: Antimicrobial activity against Acinetobacter baumannii ATCC 49139 after 18 to 24 hrs by alamar blue assay; format: functional; settings: Acinetobacter baumannii, ATCC 49139; read-out: MIC
# In short: as §2
# [7] = test system: Mycolicibacterium smegmatis; assay: Antimicrobial activity against Mycobacterium smegmatis BCRC 11565 after 18 to 24 hrs by alamar blue assay; format: functional; settings: Mycolicibacterium smegmatis, BCRC 11565; read-out: MIC
# In short: as §2
# Staphylococcus aureus [8] = assay: Antimicrobial activity against methicillin-resistant Staphylococcus aureus ATCC 33592 after 18 to 24 hrs by alamar blue assay; format: functional; settings: Staphylococcus aureus, ATCC 33592; read-out: MIC
# In short: as §3
# Serratia marcescens = assay: Antimicrobial activity against Serratia marcescens ATCC 14756 after 18 to 24 hrs by alamar blue assay; format: functional; settings: Serratia marcescens, ATCC 14756; read-out: MIC
# In short: as §2
# Escherichia coli = assay: Antimicrobial activity against Escherichia coli ATCC […] after 18 to 24 hrs by alamar blue assay; format: functional; settings: Escherichia coli; read-out: MIC
# In short: as §2
# Pseudomonas aeruginosa = assay: Antimicrobial activity against Pseudomonas aeruginosa ATCC 25619 after 18 to 24 hrs by alamar blue assay; format: functional; settings: Pseudomonas aeruginosa, ATCC 25619; read-out: MIC
# In short: as §2
# Staphylococcus aureus [9] = assay: Antimicrobial activity against methicillin-resistant Staphylococcus aureus isolate NTUH4722 after 18 to 24 hrs by alamar blue assay; format: functional
# In short: as §3
Structure (SMILES),inhibition [1],inhibition [2],MIC [3],MIC (Bacillus subtilis),IC90 [4],MIC (Staphylococcus aureus [5]),MIC (Staphylococcus aureus [6]),MIC (Acinetobacter baumannii),MIC [7],MIC (Staphylococcus aureus [8]),MIC (Serratia marcescens),MIC (Escherichia coli),MIC (Pseudomonas aeruginosa),MIC (Staphylococcus aureus [9])
O=C(Nc1ccc(C(F)(F)F)cc1)N1CCN(c2nc(CCc3ccccc3)nc3sc4c(c23)CCCC4)CC1,90%,0%,,,,,,,,,,,,
O=C(Nc1ccc(Oc2ccc(Cl)c3cccnc23)c(Br)c1)c1cc(Br)cc(Br)c1O,,,16 mg/L,< 0.03 mg/L,50 µM,≤ 0.03 mg/L,32 mg/L,16 mg/L,0.5 mg/L,16 mg/L,16 mg/L,8 mg/L,16 mg/L,≤ 0.03 mg/L
CN1C(=O)c2ccccc2Sc2ccc(NC(=O)c3ccc([N+](=O)[O-])o3)cc21,91%,0%,32 mg/L,0.06 mg/L,,2 mg/L,2 mg/L,12 mg/L,0.5 mg/L,1 mg/L,32 mg/L,256 mg/L,128 mg/L,0.5 mg/L
Cc1ccc(C(C)C)c(Oc2ccc(Cl)cc2NC(=O)c2cc(I)cc(I)c2O)c1,,,16 mg/L,< 0.03 mg/L,50 µM,≤ 0.03 mg/L,4 mg/L,16 mg/L,0.5 mg/L,0.5 mg/L,16 mg/L,8 mg/L,16 mg/L,≤ 0.03 mg/L
Cc1ccc(C(=O)c2cc(NC(=O)c3cc(I)cc(I)c3O)ccc2Cl)cc1,,,16 mg/L,< 0.03 mg/L,100 µM,≤ 0.03 mg/L,4 mg/L,16 mg/L,0.5 mg/L,4 mg/L,16 mg/L,8 mg/L,16 mg/L,≤ 0.03 mg/L
Cc1ccc(OC(=O)c2cc(-c3ccc(C)c(C)c3)on2)c(C)c1,95%,0%,,,,,,,,,,,,
O=C(Nc1cc(Cl)ccc1Oc1ccc(Cl)c2ccccc12)c1cc(Cl)cc(Br)c1O,,,16 mg/L,< 0.03 mg/L,100 µM,≤ 0.03 mg/L,8 mg/L,16 mg/L,0.5 mg/L,16 mg/L,16 mg/L,8 mg/L,16 mg/L,≤ 0.03 mg/L
O=C(Nc1cc(Cl)cc(C(=O)c2ccc(Cl)cc2)c1Cl)c1cc(Cl)cc(Br)c1O,,,16 mg/L,< 0.03 mg/L,100 µM,0.5 mg/L,0.5 mg/L,16 mg/L,0.5 mg/L,0.5 mg/L,16 mg/L,8 mg/L,16 mg/L,1 mg/L
Cc1ccc(C)c(C(=O)c2cc(NC(=O)c3cc(Br)cc(Br)c3O)ccc2Oc2ccc(Cl)cc2)c1,,,16 mg/L,< 0.03 mg/L,> 100 µM,≤ 0.03 mg/L,8 mg/L,16 mg/L,0.5 mg/L,32 mg/L,16 mg/L,8 mg/L,16 mg/L,≤ 0.03 mg/L
Cc1ccc(C(C)C)c(Oc2ccccc2NC(=O)c2cc(Br)cc(Br)c2O)c1,,,16 mg/L,< 0.03 mg/L,50 µM,≤ 0.03 mg/L,1 mg/L,16 mg/L,0.5 mg/L,4 mg/L,16 mg/L,8 mg/L,16 mg/L,≤ 0.03 mg/L
O=C(Nc1ccc(Sc2nc3ccccc3s2)c(Cl)c1)c1cc(Br)cc(Br)c1O,,,16 mg/L,< 0.03 mg/L,100 µM,≤ 0.03 mg/L,4 mg/L,16 mg/L,0.5 mg/L,≤ 2 mg/L,16 mg/L,8 mg/L,16 mg/L,≤ 0.03 mg/L
O=C(Nc1ccc(Cl)c(Cl)c1)c1ccc([N+](=O)[O-])o1,96%,0%,32 mg/L,0.06 mg/L,,> 4 mg/L,2 mg/L,12 mg/L,0.5 mg/L,2 mg/L,32 mg/L,256 mg/L,128 mg/L,4 mg/L
